This passage reports CC50, selectivity ratio and EC50 results from ChEMBL document CHEMBL4699495, “Synthesis and biological evaluation of 5'-C-methyl nucleotide prodrugs for treating HCV infections” (Bioorg Med Chem Lett, 2020).

Series [1] is described as follows: Cytotoxicity against human HuH-7-Luc/Neo-ET cells. Format: cell-based. The settings on record: read-out: TC50 (the source's name). Summed up: (§1)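 HCV genotype 1b subgenomic replicon carried in Huh-7 Luc/Neo ET cells. Antiviral EC50 and cytotoxic TC50 were both determined in these cells. Each value is the average of triplicate experiments.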
Series [2] is described as follows: Therapeutic index, ratio of TC50 for human HuH-7-Luc/Neo-ET cells to EC50 for HCV infected in human HuH7-Luc/Neo-ET cells. Type of series: toxicity. The gist of the method: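 Therapeutic index calculated as TC50/EC50. Both values came from Huh-7 Luc/Neo ET cells bearing an HCV genotype 1b replicon, and each was averaged from triplicate experiments.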
The test system of a further series is Hepatitis C virus. Briefly: Antiviral activity against HCV subtype 1b infected in human HuH-7-Luc/Neo-ET cells by luciferase replicon-reporter gene assay. Format: functional, organism-based, Hepacivirus hominis. The gist of the method:
as §1
On the technique in general: In antiviral work, replicon cells carry a viral genome segment that copies itself.

For orientation: EC50 means the concentration giving half of the maximal effect. A lower EC50 goes with an effect from little substance. Take `CC(C)OC(=O)[C@H](C)N[P@](=O)(OC[C@H]1O[C@@H](n2ccc(=O)[nH]c2=O)[C@](C)(O)[C@@H]1O)Oc1ccccc1`: in series [1], the CC50 was 85.6 µM. Besides, the selectivity ratio in series [2] is 2780. This compound yielded an EC50 with Hepatitis C virus of 0.03 µM.

Regarding `CCCCCCCCCC(=O)Oc1ccc(COP(=O)(OCc2ccc(OC(=O)CCCCCCCCC)cc2)OP(=O)([O-])O[C@@H](C)[C@H]2O[C@@H](n3ccc(=O)[nH]c3=O)[C@](C)(O)[C@@H]2O)cc1.CCCC[N+](CCCC)(CCCC)CCCC`, the CC50 in series [1] was over 83.2 µM. In addition, in series [2], the selectivity ratio was found to be 3.29. The compound further yielded an EC50 in the series with Hepatitis C virus of 25.3 µM.

On to `CCCCCCCCCC(=O)Oc1ccc(COP(=O)(OCc2ccc(OC(=O)CCCCCCCCC)cc2)OP(=O)([O-])O[C@H](C)[C@H]2O[C@@H](n3ccc(=O)[nH]c3=O)[C@](C)(O)[C@@H]2O)cc1.CCCC[N+](CCCC)(CCCC)CCCC`, for which the CC50 in series [1] was over 100 µM. In addition, the selectivity ratio in series [2] was over 38.5. The EC50 in the series on Hepatitis C virus was 2.6 µM.

As for `CC(C)OC(=O)[C@H](C)N[P@@](=O)(Oc1ccccc1)O[C@H](C)[C@H]1O[C@@H](n2ccc(=O)[nH]c2=O)[C@](C)(O)[C@@H]1O`, the CC50 in series [1] is over 100 µM. In addition, in series [2], the selectivity ratio was over 67.1. In the series with Hepatitis C virus, this compound registered an EC50 of 1.49 µM.

Take `CC(C)OC(=O)[C@H](C)N[P@@](=O)(Oc1ccccc1)O[C@@H](C)[C@H]1O[C@@H](n2ccc(=O)[nH]c2=O)[C@](C)(O)[C@@H]1O`: the CC50 in series [1] was over 100 µM. In series [2], the selectivity ratio was over 12.9. The same compound had an EC50 with Hepatitis C virus of 7.75 µM.

Take `CCCCCCCCCC(=O)Oc1ccc(COP(=O)(OCc2ccc(OC(=O)CCCCCCCCC)cc2)OP(=O)([O-])OC[C@H]2O[C@@H](n3ccc(=O)[nH]c3=O)[C@](C)(O)[C@@H]2O)cc1.CCCC[N+](CCCC)(CCCC)CCCC`: the CC50 in series [1] is over 100 µM. Further, in series [2], the selectivity ratio is over 2590. This compound also displayed an EC50 in the series on Hepatitis C virus of 0.04 µM.

As to `CC(C)OC(=O)[C@H](C)N[P@](=O)(OC[C@H]1O[C@@H](n2ccc(=O)[nH]c2=O)[C@](C)(F)[C@@H]1O)Oc1ccccc1` [SOFOSBUVIR], in series [1], the CC50 was over 1 µM. Also, in series [2], the selectivity ratio was over 29.2. Moreover, it took 0.03 µM to reach a half-maximal effect with Hepatitis C virus (EC50).
